Data: ChEMBL document CHEMBL4145461, “Novel non-sulfonamide 5-HT6 receptor partial inverse agonist in a group of imidazo[4,5-b]pyridines with cognition enhancing properties” (Eur J Med Chem, 2018)

Columns and labels:
Cytochrome P450 2D6 [1] = target: T1, Cytochrome P450 2D6 (Homo sapiens, UniProt P10635); experiment: Inhibition of CYP2D6 (unknown origin) at 0.025 to 25 uM after 2 hrs by firefly luciferase-luminescence based P450-glo assay; assay type: ADME
Outline: (§1)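 Recombinant CYP3A4 or CYP2D6 incubated 2 h with test compound (0.025–25 μM final) and an isoform-specific luciferin derivative. Firefly luciferase then added, and luminescence is proportional to D-luciferin formed. Reference inhibitors: ketoconazole (CYP3A4) and quinidine (CYP2D6, 0.1–100 nM).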

[2] = target: Sodium-dependent serotonin transporter (Homo sapiens) (UniProt P31645); experiment: Displacement of [3H]imipramine from recombinant human SERT at 1 uM after 60 mins by scintillation counting relative to control
Chain of Sodium-dependent serotonin transporter (Homo sapiens) (P31645 whole entry, looked up): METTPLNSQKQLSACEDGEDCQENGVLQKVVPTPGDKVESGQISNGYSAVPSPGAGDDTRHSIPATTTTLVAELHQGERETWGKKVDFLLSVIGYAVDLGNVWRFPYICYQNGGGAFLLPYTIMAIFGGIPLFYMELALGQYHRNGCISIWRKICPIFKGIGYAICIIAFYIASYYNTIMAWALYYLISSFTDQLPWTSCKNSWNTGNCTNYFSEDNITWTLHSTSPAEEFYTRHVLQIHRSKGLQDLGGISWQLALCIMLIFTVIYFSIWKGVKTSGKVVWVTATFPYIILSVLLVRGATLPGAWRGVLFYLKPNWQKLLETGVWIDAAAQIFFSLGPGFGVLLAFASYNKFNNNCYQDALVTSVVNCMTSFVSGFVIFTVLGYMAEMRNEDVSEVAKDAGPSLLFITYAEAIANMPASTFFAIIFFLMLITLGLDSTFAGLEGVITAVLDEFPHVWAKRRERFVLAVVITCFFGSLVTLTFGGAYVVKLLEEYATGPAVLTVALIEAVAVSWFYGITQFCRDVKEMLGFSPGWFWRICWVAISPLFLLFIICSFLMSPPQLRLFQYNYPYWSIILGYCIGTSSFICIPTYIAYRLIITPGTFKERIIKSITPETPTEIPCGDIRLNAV

D(2) dopamine receptor = D(2) dopamine receptor (Homo sapiens, UniProt P14416); experiment: Displacement of [3H]-Raclopride from human dopamine D2L receptor expressed in HEK293 cell membranes after 1 hr by microbeta counting method
Chain of D(2) dopamine receptor (P14416 whole entry): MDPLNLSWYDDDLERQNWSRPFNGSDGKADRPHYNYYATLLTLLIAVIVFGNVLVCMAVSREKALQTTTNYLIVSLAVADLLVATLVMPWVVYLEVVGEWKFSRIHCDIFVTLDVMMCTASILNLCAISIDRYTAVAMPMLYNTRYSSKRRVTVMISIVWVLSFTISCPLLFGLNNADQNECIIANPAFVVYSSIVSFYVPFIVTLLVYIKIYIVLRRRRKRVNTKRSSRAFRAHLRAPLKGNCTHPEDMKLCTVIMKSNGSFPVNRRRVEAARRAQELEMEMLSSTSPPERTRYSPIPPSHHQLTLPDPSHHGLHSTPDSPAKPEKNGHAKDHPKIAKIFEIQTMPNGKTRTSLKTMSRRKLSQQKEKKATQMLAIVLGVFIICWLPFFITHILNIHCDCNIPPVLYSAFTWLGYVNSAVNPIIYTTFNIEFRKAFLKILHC
Outline: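 HEK293 (5-HT1A, 5-HT6, 5-HT7b, D2L) or CHO-K1 (5-HT2A) membranes, all Tris–HCl with 4 mM MgCl2 plus receptor-specific EDTA/pargyline/ascorbate (D2L adds NaCl, KCl, CaCl2). Nonspecific binding: 10 μM 5-HT (5-HT1A, 5-HT7), chlorpromazine (5-HT2A), methiothepine (5-HT6), haloperidol (D2L). Triplicate, 7–8 concentrations (10⁻¹¹–10⁻⁴ M), filtration; Ki via Cheng–Prusoff, mean of three experiments. Incubation 1 h 37 °C; 5-HT1A 1 h and 5-HT2A 1.5 h, room temperature.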

[3] = target: T2, alpha-1 adrenergic receptor (Rattus norvegicus, UniProt P15823+P23944+P43140); experiment: Displacement of [3H]prazosin from rat brain alpha-1 adrenergic receptor at 1 uM after 60 mins by scintillation counting relative to control; details: rat brain alpha-1 adrenergic receptor preparation, probe [3H]prazosin
T2 sequence (P15823 whole entry): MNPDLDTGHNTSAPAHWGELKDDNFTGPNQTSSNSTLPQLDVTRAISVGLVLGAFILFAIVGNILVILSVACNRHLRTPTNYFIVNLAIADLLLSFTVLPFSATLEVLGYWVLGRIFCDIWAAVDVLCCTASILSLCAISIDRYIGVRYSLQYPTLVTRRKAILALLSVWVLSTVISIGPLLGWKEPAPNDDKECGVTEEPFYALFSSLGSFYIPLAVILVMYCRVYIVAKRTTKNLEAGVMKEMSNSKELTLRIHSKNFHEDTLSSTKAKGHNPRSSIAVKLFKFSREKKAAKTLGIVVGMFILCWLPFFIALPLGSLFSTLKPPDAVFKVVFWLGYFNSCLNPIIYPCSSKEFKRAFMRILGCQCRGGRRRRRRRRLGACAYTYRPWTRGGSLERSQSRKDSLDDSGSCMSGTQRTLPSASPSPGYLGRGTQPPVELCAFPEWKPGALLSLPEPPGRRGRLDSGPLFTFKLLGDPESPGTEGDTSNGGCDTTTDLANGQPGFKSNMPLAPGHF
T2 sequence (P23944 whole entry): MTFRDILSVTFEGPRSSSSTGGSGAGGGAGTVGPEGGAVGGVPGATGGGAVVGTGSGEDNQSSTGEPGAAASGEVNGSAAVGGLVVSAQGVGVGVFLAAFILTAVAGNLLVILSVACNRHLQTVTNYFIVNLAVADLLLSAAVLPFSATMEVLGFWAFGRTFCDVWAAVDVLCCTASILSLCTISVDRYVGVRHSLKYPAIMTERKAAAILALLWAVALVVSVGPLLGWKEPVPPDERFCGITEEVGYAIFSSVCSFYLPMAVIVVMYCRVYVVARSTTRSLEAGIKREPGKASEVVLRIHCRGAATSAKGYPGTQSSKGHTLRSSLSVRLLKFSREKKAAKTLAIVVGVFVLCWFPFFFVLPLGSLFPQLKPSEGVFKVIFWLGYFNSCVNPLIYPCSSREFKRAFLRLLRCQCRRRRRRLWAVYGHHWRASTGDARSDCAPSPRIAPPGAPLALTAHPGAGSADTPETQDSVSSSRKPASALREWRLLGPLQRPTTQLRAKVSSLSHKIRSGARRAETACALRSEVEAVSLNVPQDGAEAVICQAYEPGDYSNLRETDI
T2 sequence (P43140 whole entry): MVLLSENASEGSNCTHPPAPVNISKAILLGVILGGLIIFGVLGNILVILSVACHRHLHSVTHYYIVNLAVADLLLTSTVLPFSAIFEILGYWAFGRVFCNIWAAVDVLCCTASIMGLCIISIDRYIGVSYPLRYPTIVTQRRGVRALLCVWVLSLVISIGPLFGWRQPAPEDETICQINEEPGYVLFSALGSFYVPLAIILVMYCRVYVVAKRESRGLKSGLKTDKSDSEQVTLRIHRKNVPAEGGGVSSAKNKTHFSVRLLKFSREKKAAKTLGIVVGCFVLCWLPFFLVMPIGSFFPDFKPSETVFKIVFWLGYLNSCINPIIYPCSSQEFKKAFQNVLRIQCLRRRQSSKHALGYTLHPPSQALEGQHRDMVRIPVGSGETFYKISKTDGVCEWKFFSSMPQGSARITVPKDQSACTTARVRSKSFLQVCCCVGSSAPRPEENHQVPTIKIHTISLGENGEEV

Cytochrome P450 2D6 [4] = target: T1, Cytochrome P450 2D6; experiment: Induction of CYP2D6 (unknown origin) at 0.025 to 25 uM after 2 hrs by firefly luciferase-luminescence based P450-glo assay; assay type: ADME; outline: as §1
hERG (KCNH2) = hERG (KCNH2) (Homo sapiens, UniProt Q12809); experiment: Displacement of [3H]Dofetilide from recombinant human ERG at 1 uM after 60 mins by scintillation counting relative to control; details: probe [3H]Dofetilide
Chain of hERG (KCNH2) (Q12809 whole entry): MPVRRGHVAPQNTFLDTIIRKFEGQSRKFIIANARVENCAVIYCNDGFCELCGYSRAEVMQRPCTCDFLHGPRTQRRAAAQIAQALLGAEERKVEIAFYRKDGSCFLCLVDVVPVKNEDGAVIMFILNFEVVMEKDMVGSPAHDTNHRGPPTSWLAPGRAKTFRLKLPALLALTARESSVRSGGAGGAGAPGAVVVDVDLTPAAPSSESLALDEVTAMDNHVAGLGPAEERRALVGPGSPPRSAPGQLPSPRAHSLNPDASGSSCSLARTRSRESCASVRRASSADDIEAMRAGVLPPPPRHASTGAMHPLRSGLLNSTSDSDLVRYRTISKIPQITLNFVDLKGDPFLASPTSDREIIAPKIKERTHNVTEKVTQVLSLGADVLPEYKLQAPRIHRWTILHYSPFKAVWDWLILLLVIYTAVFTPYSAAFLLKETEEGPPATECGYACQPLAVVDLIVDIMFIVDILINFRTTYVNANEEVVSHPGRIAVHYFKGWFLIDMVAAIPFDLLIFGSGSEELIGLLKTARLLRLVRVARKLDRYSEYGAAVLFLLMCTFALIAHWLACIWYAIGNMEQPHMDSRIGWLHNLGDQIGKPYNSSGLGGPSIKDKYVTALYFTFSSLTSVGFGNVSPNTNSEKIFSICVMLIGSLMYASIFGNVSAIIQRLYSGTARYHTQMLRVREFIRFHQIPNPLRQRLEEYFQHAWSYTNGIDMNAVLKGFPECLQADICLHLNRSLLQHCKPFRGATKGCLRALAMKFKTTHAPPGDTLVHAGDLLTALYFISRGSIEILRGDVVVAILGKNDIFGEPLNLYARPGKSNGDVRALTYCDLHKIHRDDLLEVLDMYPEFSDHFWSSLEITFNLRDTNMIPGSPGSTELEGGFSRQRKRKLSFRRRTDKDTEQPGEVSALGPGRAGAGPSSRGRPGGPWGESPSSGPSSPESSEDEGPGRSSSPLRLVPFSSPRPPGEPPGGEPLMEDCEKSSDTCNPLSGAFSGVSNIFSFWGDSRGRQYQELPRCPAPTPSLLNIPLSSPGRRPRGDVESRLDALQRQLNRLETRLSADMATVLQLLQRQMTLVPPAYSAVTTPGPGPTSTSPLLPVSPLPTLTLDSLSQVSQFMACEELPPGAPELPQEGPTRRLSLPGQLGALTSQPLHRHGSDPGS

[5] = Cmax in Wistar rat at 10 mg/kg, po administered as single dose by LC/MS analysis; assay type: ADME, organism-based; set-up: dose 10 mg/kg, route oral; details: in vivo
Outline: (§2)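 Male Wistar rats (229–272 g), fasted 16 h before and 4 h after dosing, given 10 mg/kg orally in water. Four rats per time point at 15 min, 30 min, 1, 2, 4 and 8 h. Plasma (K3EDTA) and brain homogenate collected and analysed by LC-MS/MS.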

[6] = Tmax in Wistar rat at 10 mg/kg, po administered as single dose by LC/MS analysis; assay type: ADME, organism-based; details: in vivo; outline: as §2
[7] = target: Histamine H3 receptor (Homo sapiens) (UniProt Q9Y5N1); experiment: Displacement of [3H]Nalpha-Me-histamine from recombinant human histamine H3 receptor at 1 uM after 60 mins by scintillation counting relative to control
Chain of Histamine H3 receptor (Homo sapiens) (Q9Y5N1 whole entry): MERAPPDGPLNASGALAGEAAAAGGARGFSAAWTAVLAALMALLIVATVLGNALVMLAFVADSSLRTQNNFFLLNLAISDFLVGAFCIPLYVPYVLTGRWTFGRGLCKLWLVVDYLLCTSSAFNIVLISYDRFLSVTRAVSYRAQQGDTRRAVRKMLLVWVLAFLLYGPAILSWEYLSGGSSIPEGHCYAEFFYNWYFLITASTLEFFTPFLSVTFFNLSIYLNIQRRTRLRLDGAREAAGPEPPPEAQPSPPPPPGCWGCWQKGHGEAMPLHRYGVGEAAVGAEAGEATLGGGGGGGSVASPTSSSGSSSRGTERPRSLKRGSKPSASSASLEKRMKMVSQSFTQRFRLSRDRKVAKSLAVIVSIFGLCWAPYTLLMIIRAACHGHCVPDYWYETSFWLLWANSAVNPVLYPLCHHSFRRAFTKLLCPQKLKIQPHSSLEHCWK

T1 sequence (P10635 whole entry, canonical isoform): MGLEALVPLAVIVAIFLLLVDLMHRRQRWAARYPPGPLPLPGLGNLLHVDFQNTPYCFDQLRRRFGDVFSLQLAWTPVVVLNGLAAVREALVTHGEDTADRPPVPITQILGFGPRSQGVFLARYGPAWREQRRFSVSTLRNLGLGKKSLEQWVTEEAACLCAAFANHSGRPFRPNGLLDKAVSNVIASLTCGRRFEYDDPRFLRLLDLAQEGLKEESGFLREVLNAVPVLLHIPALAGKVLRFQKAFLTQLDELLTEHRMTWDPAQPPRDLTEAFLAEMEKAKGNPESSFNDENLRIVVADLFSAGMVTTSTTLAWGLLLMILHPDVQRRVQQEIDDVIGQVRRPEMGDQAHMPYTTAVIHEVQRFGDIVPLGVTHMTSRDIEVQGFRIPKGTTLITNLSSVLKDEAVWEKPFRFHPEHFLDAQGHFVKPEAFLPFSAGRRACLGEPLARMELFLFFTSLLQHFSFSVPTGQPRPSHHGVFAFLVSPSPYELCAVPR

inhibition (INH) (Cytochrome P450 2D6 [1]): Not Active
inhibition [2]: 1.9%
Ki (D(2) dopamine receptor): 3.48 µM
inhibition at 1 h, 1 µM [3]: 0.2%
Activity (Cytochrome P450 2D6 [4]): Active
Cmax [5]: 140 ng/mL
Tmax [6]: 15 min
inhibition [7]: 1.6%
SMILES: CCc1nc2c(N3CCNCC3)ccnc2n1Cc1cccc(F)c1
inhibition at 1 h, 1 µM (hERG (KCNH2)): -6.1%
